By IC50 is commonly meant the concentration that inhibits the measured activity by half.

The results in this text go back to ChEMBL document CHEMBL2311393 (Bioorg Med Chem Lett, 2013).

The structures appear in SMILES notation. Activity calls are given as the source filed them. No cut-off for these calls is given here.

Assay [1] relates to MCF7. Put plainly: Antiproliferative activity against human MCF7 cells. It counts as functional, cell-based. The essentials:
(§1)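 Growth inhibition in SKBr3 (ER-negative, Her2-overexpressing) and MCF-7 (ER-positive) breast cancer cells, run per an earlier published protocol. Values are mean ± standard deviation of at least two separate experiments, each in triplicate.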

The next assay relates to SK-BR-3. Put plainly: Antiproliferative activity against human SKBR3 cells. It counts as functional, cell-based. The essentials:
as §1

Assay [2] has as its system MCF7. In words: Effect on Hsp90 protein level in human MCF7 cells at 0.1 to 2.5 uM after 24 hrs by Western blot analysis. The class given is functional, cell-based. Put shortly:
(§2)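 MCF-7 cells were treated with the compound across a concentration series. Cell lysates were then probed by western blot for the Hsp90 client proteins Raf and Akt, for Hsp90 itself, and for actin as a non-Hsp90-dependent control protein.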
(Immunoblotting shows a protein as a band on a membrane.)

Assay [3] concerns the target T1, Heat shock protein HSP90 (Homo sapiens) (UniProt P07900+P08238). Put plainly: Inhibition of Hsp90 in human MCF7 cells assessed as degradation of client protein Raf after 24 hrs by Western blot analysis. The class given is cell-based. The essentials:
as §2

Assay [4] has as its target T1, Heat shock protein HSP90 (Homo sapiens). In words: Inhibition of Hsp90 in human MCF7 cells assessed as degradation of client protein Akt after 24 hrs by Western blot analysis. It counts as cell-based. The essentials:
as §2

Turning to `CCNCCCOc1ccc2cc(NC(=O)c3ccc(O)c(CC=C(C)C)c3)c(=O)oc2c1C`, the IC50 in the assay with MCF7 [1] was found to be 0.98 µM; in the assay with SK-BR-3, 0.72 µM.

`CC(C)=CCc1cc(C(=O)Nc2cc3ccc(OCCCN4CCN(C)CC4)c(C)c3oc2=O)ccc1O`: the IC50 came out at 1.2 µM with MCF7 [1] and 1.01 µM in the assay on SK-BR-3.

Turning to `CC(=O)Oc1ccc(C(=O)Nc2cc3ccc(OCC4CCN(C)C4)c(C)c3oc2=O)cc1CC=C(C)C` (stereo not given), the IC50 with MCF7 [1] turned out to be 1.88 µM; in the assay on SK-BR-3 it was 0.88 µM.

As to `CC(C)=CCc1cc(C(=O)Nc2cc3ccc(OCCCN[C@@H]4C[C@H]5CC[C@@H]4C5)c(C)c3oc2=O)ccc1O`, the IC50 was 1.03 µM in the assay with MCF7 [1] and 0.77 µM in the assay with SK-BR-3.

For the molecule `CC(C)=CCc1cc(C(=O)Nc2cc3ccc(OCCCN4CCCC4)c(C)c3oc2=O)ccc1O`, the results for the IC50 in the assay with MCF7 [1] and in the assay on SK-BR-3 were 0.99 µM and 0.72 µM, respectively.

As to `CCN(C)CCCOc1ccc2cc(NC(=O)c3ccc(O)c(CC=C(C)C)c3)c(=O)oc2c1C`, the IC50 with MCF7 [1] worked out at 2.19 µM; in the assay with SK-BR-3, 0.73 µM.

`CCN(CC)CCCOc1ccc2cc(NC(=O)c3ccc(O)c(CC=C(C)C)c3)c(=O)oc2c1C`: the figures for the IC50 in the assay with MCF7 [1] and with SK-BR-3 were 6.39 µM and 4.9 µM, respectively.

On to `CC(C)=CCc1cc(C(=O)Nc2cc3ccc(OCCCN4CCNCC4)c(C)c3oc2=O)ccc1O`, for which the IC50 with MCF7 [1] was 0.93 µM; in the assay on SK-BR-3, 0.82 µM.

On to `CC(C)=CCc1cc(C(=O)Nc2cc3ccc(OCCCNC(C)C)c(C)c3oc2=O)ccc1O`, for which the IC50 in the assay with MCF7 [1] turned out to be 0.74 µM; in the assay with SK-BR-3 it was 0.75 µM.

For the molecule `CC(C)=CCc1cc(C(=O)Nc2cc3ccc(OCCCN4CCCCC4)c(C)c3oc2=O)ccc1O`, the IC50 in the assay with MCF7 [1] and with SK-BR-3 was more than 50 µM throughout.

For the molecule `CCCN(CCC)CCCOc1ccc2cc(NC(=O)c3ccc(O)c(CC=C(C)C)c3)c(=O)oc2c1C`, the IC50 in the assay with MCF7 [1] and in the assay with SK-BR-3 was more than 50 µM throughout.

Turning to `COC(=O)CNCCCOc1ccc2cc(NC(=O)c3ccc(O)c(CC=C(C)C)c3)c(=O)oc2c1C`, the figures for the IC50 in the assay on MCF7 [1] and with SK-BR-3 were 2.82 µM and 1.06 µM, respectively.

Turning to `CC(=O)Oc1ccc(C(=O)Nc2cc3ccc(OCCC4CCCCN4)c(C)c3oc2=O)cc1CC=C(C)C` (stereo not given), the IC50 in the assay on MCF7 [1] was determined as 0.71 µM; in the assay with SK-BR-3, 0.64 µM.

Regarding `CC(C)=CCc1cc(C(=O)Nc2cc3ccc(OCCCNCC(=O)O)c(C)c3oc2=O)ccc1O`, the IC50 in the assay on MCF7 [1] is 18.1 µM; in the assay with SK-BR-3, 7.57 µM.

For `CCCNCCCOc1ccc2cc(NC(=O)c3ccc(O)c(CC=C(C)C)c3)c(=O)oc2c1C`, the IC50 was 0.98 µM in the assay on MCF7 [1] and 0.99 µM in the assay with SK-BR-3.

In the case of `CC(=O)Oc1ccc(C(=O)Nc2cc3ccc(OCC4CCCN(C)C4)c(C)c3oc2=O)cc1CC=C(C)C` (stereo not given), the IC50 in the assay with MCF7 [1] amounted to 1.65 µM; in the assay with SK-BR-3, 0.74 µM.

With `CC(C)=CCc1cc(C(=O)Nc2cc3ccc(OCCCNc4ccccc4)c(C)c3oc2=O)ccc1O`, the IC50 with MCF7 [1] and in the assay with SK-BR-3 was more than 50 µM in each case.

For `CC(C)=CCc1cc(C(=O)Nc2cc3ccc(OCCCNCc4ccccc4)c(C)c3oc2=O)ccc1O`, the concentration for half-maximal inhibition (IC50) with MCF7 [1] is 0.91 µM; in the assay on SK-BR-3 it was 0.47 µM.

`CC(C)=CCc1cc(C(=O)Nc2cc3ccc(OCCCNC(C)(C)C)c(C)c3oc2=O)ccc1O`: the values for the IC50 with MCF7 [1] and with SK-BR-3 were 0.95 µM and 0.66 µM, respectively.

For `CC(C)=CCc1cc(C(=O)Nc2cc3ccc(OCCCNCC(C)C)c(C)c3oc2=O)ccc1O`, the IC50 in the assay on MCF7 [1] was 1.32 µM; in the assay on SK-BR-3, 1.03 µM.

Turning to `CC(C)=CCc1cc(C(=O)Nc2cc3ccc(OCCCNC(C)(C)c4ccccc4)c(C)c3oc2=O)ccc1O`, the IC50 was found to be 1.07 µM in the assay on MCF7 [1] and 0.96 µM in the assay with SK-BR-3.

In the assay on SK-BR-3, `CO[C@@H]1[C@@H](O)[C@@H](O)[C@H](Oc2ccc3cc(NC(=O)c4ccc(O)c(CC=C(C)C)c4)c(=O)oc3c2C)OC1(C)C` gave an IC50 of 10 µM.

For the molecule `CC(C)=CCc1cc(C(=O)Nc2cc3ccc(OCCC4CCCCN4)c(C)c3oc2=O)ccc1O` (stereo not given), the IC50 in the assay on MCF7 [1] is 0.71 µM; in the assay on SK-BR-3, 0.64 µM.

Consider `CC(C)=CCc1cc(C(=O)Nc2cc3ccc(OCCCN[C@H](C)c4ccccc4)c(C)c3oc2=O)ccc1O`, for which the figures for the IC50 in the assay on MCF7 [1] and in the assay with SK-BR-3 were 1.45 µM and 1 µM, respectively.

Regarding `CC(C)=CCc1cc(C(=O)Nc2cc3ccc(OCC4CCCNC4)c(C)c3oc2=O)ccc1O` (stereo not given), the IC50 in the assay on MCF7 [1] was found to be 0.79 µM; in the assay with SK-BR-3, 0.6 µM.

On to `CC(C)=CCc1cc(C(=O)Nc2cc3ccc(OCCCN4CCOCC4)c(C)c3oc2=O)ccc1O`, for which the IC50 in the assay with MCF7 [1] and in the assay with SK-BR-3 was more than 50 µM throughout.

Take `CC(C)=CCc1cc(C(=O)Nc2cc3ccc(OCC4CCCN(C)C4)c(C)c3oc2=O)ccc1O` (stereo not given): the results for the IC50 with MCF7 [1] and in the assay with SK-BR-3 were 2.64 µM and 1.3 µM, respectively.

With `CC(C)=CCc1cc(C(=O)Nc2cc3ccc(OCCCN(C)C4CCCCC4)c(C)c3oc2=O)ccc1O`, the values for the IC50 in the assay with MCF7 [1] and in the assay on SK-BR-3 were 1.08 µM and 0.97 µM, respectively.

As to `CC(=O)Oc1ccc(C(=O)Nc2cc3ccc(OCC4CCCNC4)c(C)c3oc2=O)cc1CC=C(C)C` (stereo not given), the IC50 with MCF7 [1] came out at 0.82 µM; in the assay on SK-BR-3 it was 0.62 µM.

For `CC(C)=CCc1cc(C(=O)Nc2cc3ccc(OCCCNCC(N)=O)c(C)c3oc2=O)ccc1O`, the IC50 came out at 1.46 µM with MCF7 [1] and 2.29 µM in the assay on SK-BR-3.

As to `CC(C)=CCc1cc(C(=O)Nc2cc3ccc(OCCCNC45CC6CC(CC(C6)C4)C5)c(C)c3oc2=O)ccc1O`, the IC50 in the assay with MCF7 [1] worked out at 0.32 µM; in the assay with SK-BR-3, 0.31 µM. In the assay on MCF7 [2], the outcome was inactive. For the same molecule, the inhibition result in assay [3] and in assay [4] was “Dose-dependent effect” throughout.

Turning to `CC(C)=CCc1cc(C(=O)Nc2cc3ccc(OCCCN(C)c4ccccc4)c(C)c3oc2=O)ccc1O`, the IC50 in the assay with MCF7 [1] and in the assay on SK-BR-3 was more than 50 µM in each case.

As to `CC(C)=CCc1cc(C(=O)Nc2cc3ccc(OCCCNCCO)c(C)c3oc2=O)ccc1O`, the IC50 in the assay on MCF7 [1] is 1.56 µM; in the assay on SK-BR-3, 0.61 µM.

Consider `CC(C)=CCc1cc(C(=O)Nc2cc3ccc(OCCCN(C)Cc4ccccc4)c(C)c3oc2=O)ccc1O`, for which the IC50 was found to be 11.5 µM with MCF7 [1] and 10.7 µM in the assay with SK-BR-3.

Consider `CC(C)=CCc1cc(C(=O)Nc2cc3ccc(OCCCNC4CCCCC4)c(C)c3oc2=O)ccc1O`, for which the IC50 in the assay on MCF7 [1] was 1.07 µM; in the assay with SK-BR-3, 0.66 µM.

For the molecule `CC(C)=CCc1cc(C(=O)Nc2cc3ccc(OCC4CCN(C)C4)c(C)c3oc2=O)ccc1O` (stereo not given), the IC50 in the assay on MCF7 [1] worked out at 1.55 µM; in the assay on SK-BR-3, 0.92 µM.

On to `CC(C)=CCc1cc(C(=O)Nc2cc3ccc(OCCCN(C(C)C)C(C)C)c(C)c3oc2=O)ccc1O`, for which the IC50 in the assay on MCF7 [1] came out at 1.31 µM; with SK-BR-3, 1.6 µM.

In the case of `CC(C)=CCc1cc(C(=O)Nc2cc3ccc(OCCCN(C)C(C)C)c(C)c3oc2=O)ccc1O`, the results for the IC50 in the assay on MCF7 [1] and with SK-BR-3 were 1.05 µM and 0.57 µM, respectively.

On to `CC(C)=CCc1cc(C(=O)Nc2cc3ccc(OCCCN(C)C(C)(C)C)c(C)c3oc2=O)ccc1O`, for which the values for the IC50 in the assay on MCF7 [1] and in the assay on SK-BR-3 were 1.14 µM and 0.88 µM, respectively.
